Scp1 inh = inhibitors of human Scp-1 phosphatase. Q9GZU7. Recombinant Scp1, phosphopeptide, malachite green phosphate absorbance. inhibition, % at 20 µM. actives 0.88% (n = 340,000). AID 493091;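 active means inhibition above about 50% at 20 µM, limit read from the data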;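 further: plate controls were DMSO wells with enzyme for no effect and wells lacking enzyme for full effect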
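Incubation: 45 min enzyme reaction at room temperature / System: truncated SCP-1 phosphatase (76-261aa) / Reagent: Phospho 17-mer peptide substrate / Buffer or medium: Acidic Tris acetate buffer with magnesium and detergent / Signal: absorbance at 630 nm / Doses: one concentration, 20 µM, with 1.0% DMSO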
DNMT1 inh = blocks human DNA methyltransferase DNMT1; P26358; DNMT1 molecular beacon, Hinp1I cleavage, fluorescence; inhibition (reported as % activation of signal), % at 10 µM; actives 0.83% (n = 360,000); in the data active means inhibition above about 50%
LMPTP inh = blocks human LMPTP phosphatase | recombinant LMPTP-A, OMFP fluorogenic substrate, fluorescence intensity | inhibition, % at 20 µM | actives 0.22% (n = 360,000);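 active means compounds that cut the enzyme signal by at least half of the control window in the single-dose screen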;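 further: plate controls were DMSO wells with enzyme plus substrate for no effect and substrate without enzyme for full effect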
Target sequence (P24666 whole entry, looked up): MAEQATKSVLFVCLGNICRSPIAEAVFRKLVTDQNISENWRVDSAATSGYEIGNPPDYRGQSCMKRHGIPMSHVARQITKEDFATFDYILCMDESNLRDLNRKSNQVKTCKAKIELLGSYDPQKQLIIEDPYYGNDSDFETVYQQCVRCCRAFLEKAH
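material = LMPTP-A | quantity = 0.625 nM enzyme | reagent = OMFP substrate, 400 µM final | buffer or medium = Bis-Tris pH 6.0, DTT, detergent | detection = endpoint fluorescence intensity from OMFP dephosphorylation | dosing = single 20 µM dose | read-out basis = % inhibition relative to no-enzyme and uninhibited control wells | control set = no-enzyme and uninhibited controls | timing = 50 min at room temperature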
SUMO1 PPI mod = modulators of human SUMO1-mediated protein-protein interactions. inhibition, % at 20 µM. actives 0.33% (n = 360,000). SUMO1 binding to a labelled peptide, TR-FRET, 1 h; in the data active means inhibition above about 37%
STEP block = inhibitors of human striatal-enriched phosphatase STEP | inhibition, % at 20 µM | recombinant STEP, OMFP fluorogenic substrate, fluorescence | P54829 | actives 0.25% (n = 360,000);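 active means inhibition at 20 µM, scaled per plate between control wells, above about 37%, limit read from the data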;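 further: 0% = DMSO with enzyme and substrate and 100% = substrate only without enzyme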
Target sequence (P54829 whole entry, looked up): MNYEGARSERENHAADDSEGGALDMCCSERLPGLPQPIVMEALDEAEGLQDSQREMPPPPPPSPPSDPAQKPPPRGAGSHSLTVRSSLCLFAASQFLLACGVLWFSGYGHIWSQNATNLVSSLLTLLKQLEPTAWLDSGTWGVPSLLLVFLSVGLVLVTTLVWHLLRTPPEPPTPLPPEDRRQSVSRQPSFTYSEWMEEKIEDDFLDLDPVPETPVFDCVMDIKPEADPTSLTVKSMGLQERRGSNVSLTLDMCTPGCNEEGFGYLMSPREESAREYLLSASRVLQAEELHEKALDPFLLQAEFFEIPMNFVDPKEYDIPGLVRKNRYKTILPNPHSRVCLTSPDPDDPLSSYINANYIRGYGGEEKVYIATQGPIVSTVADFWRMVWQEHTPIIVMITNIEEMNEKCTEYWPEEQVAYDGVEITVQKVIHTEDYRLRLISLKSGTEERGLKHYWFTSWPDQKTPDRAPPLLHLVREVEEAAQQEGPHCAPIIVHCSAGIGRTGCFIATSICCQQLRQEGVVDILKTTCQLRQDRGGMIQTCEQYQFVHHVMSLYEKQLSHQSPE
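Material: STEP (striatal-enriched tyrosine phosphatase) enzyme, cell-free; Compound dosing: 20 µM single dose in 1% DMSO; Technique: fluorescence read at 480 nm ex / 540 nm em; Times: reaction 20 min, ambient temperature; Medium: 50 mM Bis-Tris pH 6.0 with 2.5 mM DTT and 0.005% Tween 20; Also added: OMFP at 25 µM.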
GRK2 aptamer HTS = blocks RNA aptamer binding to human GRK2; P25098; bead flow cytometry, FAM-aptamer displacement from GRK2; inhibition of aptamer binding, % at 10 µM; actives 0.59% (n = 330,000); AID 488847;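 active means inhibition of aptamer binding above 40%, roughly 3 SD of noise, on plates passing a quality check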;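 further: median bead fluorescence of bound FAM aptamer so fluorescent compounds give negative values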
DNMT1 interf DR = beacon fluorescence artifact, dose response counter-screen | shares compounds with DNMT1 inh | molecular beacon fluorescence, spectral interference counter-screen | IC50, µM | 200 tested, under 10 active | AID 602382; call rule not given here
DNMT1 confirm = confirmation of human DNMT1 inhibitors; shares compounds with DNMT1 inh; DNMT1 molecular beacon HinP1I cleavage, fluorescence; inhibition, % at 10 µM; actives 8% (n = 2,300);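 active means average inhibition of at least 30% in the single-concentration confirmation test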
Beacon interf = counter-screen for DNMT1 inhibitors: spectral interference; shares compounds with DNMT1 inh; DNMT1 molecular beacon spectral interference counterscreen, fluorescence 485/520; activation (fluorescence interference), % at 10 µM; actives 1% (n = 2,300);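 active means activation of at least 30% at 10 µM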;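 further: DNMT1 catalytic domain with a HinP1I cleavage step and a FAM/dabcyl DNA beacon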
Numbers without * were called inactive; / = not tested or not shown. Only some compounds are listed: those with a hit (about 2.2% of all), similar ones and a draw of the others.

SMILES | Scp1 inh | DNMT1 inh | LMPTP inh | SUMO1 PPI mod | STEP block | GRK2 aptamer HTS | DNMT1 confirm | Beacon interf | others
CCOc1ccc(NC(=O)c2ccco2)cc1 | -8 | -3 | -3 | 1 | 0 | 0 | / | /
O=C(C[C@@H]1C/C=C\C[C@@H](Cc2ccc(F)cc2)C(=O)OC[C@@H](Cc2ccccc2)NC1=O)N[C@H](CO)Cc1ccccc1 | -2 | 68* | 2 | 2 | -1 | 3 | 3 | 0
Cc1ccc(-c2cc(-c3ccco3)c(C#N)c(=O)[nH]2)cc1 | 22 | 58* | 49* | 0 | 4 | 1 | 0 | -2
COc1cc(/C=C2\SC(=S)N(NC(=O)c3cccnc3)C2=O)ccc1O | -9 | -2 | 1 | -8 | -4 | 6 | / | /
CCN(CC)C(=O)CC(c1cc(OC)c(OC)c(OC)c1)c1c(OC)cc(OC)c2c(-c3ccccc3)cc(=O)oc12 (stereo not drawn) | 71* | 84* | 18 | -6 | 3 | 9 | 8 | 6
O=C(COC(=O)/C=C/c1cccc(C(F)(F)F)c1)NC(c1ccccc1)c1ccccc1 | -4 | 56* | -1 | -6 | 3 | 0 | 0 | 3
Cc1cc(NC(=O)CSc2nnc3ccc(-c4ccccc4)nn23)no1 | / | 4 | -1 | -8 | -1 | / | / | /
COc1cccc(NC(=S)NCCC(c2ccccc2)c2ccccc2)c1 | -7 | 56* | 5 | 1 | 1 | 0 | 9 | 9
CCCOc1ccc(C(=O)NC(=S)N2CCN(c3cc4c(cc3F)c(=O)c(C(=O)O)cn4CC)CC2)cc1 | -1 | 0 | 49 | 6 | 3 | 0 | / | /
COc1ccc(-c2c(-c3cc(OC)cc(OC)c3)n(C)c3ccc(-c4cnc(N)nc4)cc23)cc1 | 4 | 54* | -1 | -1 | 0 | 0 | 0 | -2
CCC(CC)C(=O)N(C)c1c(C)nc2c(OCc3ccccc3C)cccn12 | / | 68* | 1 | -4 | 0 | / | 0 | 0
COc1cc(Cl)c(C)cc1NC(=O)COC(=O)C1CC1C (stereo not drawn) | 1 | 23 | 1 | -2 | -2 | 0 | / | /
Cc1nn(CCCC(=O)NCc2ccc(Cl)cc2)c(C)c1[N+](=O)[O-] | -11 | 69* | -1 | -2 | 1 | 0 | 2 | 1
Cc1ccc(OCC(=O)Nc2ccc(-c3nc4ncccc4o3)cc2)c(C)c1 | 5 | 55* | 12 | 4 | -2 | 0 | 4 | 4
Cc1ccc(NC(=O)C2(C)CCCN2C)cc1C (stereo not drawn) | / | 6 | -1 | -3 | 0 | / | / | /
O=C1OCCC1=COCCCCCCOC=C1CCOC1=O | / | 2 | -1 | 2 | -4 | / | / | /
Nc1c(C(=O)NCc2ccc3c(c2)OCO3)c2nc3ccccc3nc2n1CCCN1CCOCC1 | -4 | 62* | -2 | 47* | 15 | 1 | 10 | 10
CCc1ccc(C(O)c2ncc(-c3cccc(OC)c3)[nH]2)cc1 (stereo not drawn) | / | 0 | 0 | 5 | -3 | / | / | /
CC(C)Oc1ccc(S(=O)(=O)N2CCOCC2)cc1NC(=O)Cc1c(F)cccc1Cl | -4 | 90* | 1 | 1 | 1 | 2 | 1 | 2
COc1ccc(C2=CC3=CC(=O)C(C)(O)C(=O)C3=CO2)cc1 (stereo not drawn) | / | / | / | / | / | 2 | / | /
COc1ccc(S(=O)(=O)Nc2ccc(CC#N)cc2)cc1 | -14 | 0 | 0 | 2 | -1 | 3 | / | /
O=C(NCCCNC(=O)c1cnccn1)c1ccc(Cl)cc1 | -6 | 0 | -2 | 6 | -1 | 1 | / | /
Cc1cccc(N2CCN(C(=O)c3[nH]c(C(F)(F)F)nc3-c3ccccc3)CC2)c1C | / | 2 | 1 | 10 | -1 | / | / | /
CC(=O)c1cccc(NC(=O)CCNS(=O)(=O)c2cccc3nonc23)c1 | -3 | -1 | 1 | -21 | 1 | 0 | / | /
COc1ccc(Oc2c(OC)cc(NCc3ccc(CN)cc3)c3ncccc23)cc1 | / | 95* | 24 | 22 | 4 | / | 33* | -5 | DNMT1 interf DR=>99
SMILES | Scp1 inh | DNMT1 inh | LMPTP inh | SUMO1 PPI mod | STEP block | GRK2 aptamer HTS | DNMT1 confirm | Beacon interf | others
COc1ccc(N2C(=O)c3ccccc3NC(=O)C2C(=O)NCC(C)C)cc1 (stereo not drawn) | / | / | -1 | 0 | / | / | / | /
O=C(O)c1cnc2ccc(Cl)cc2n1 | / | -1 | -3 | -21 | 2 | / | / | /
Cc1cc(C)n2c(NCc3ccccc3)c(-c3cc4ccccc4o3)nc2n1 | / | / | 0 | -25 | / | / | / | /
O=C(c1ccccc1)c1ccc2nc(-c3ccco3)c(-c3ccco3)nc2c1 | 66* | 101* | 75* | 52* | 9 | 17 | 1 | 2
Cc1ccc(N2C(=O)c3cccc4c(C(=O)O)ccc(c34)C2=O)cc1 | / | / | / | / | / | 3 | / | /
COC(=O)CC1OCC=C2CN3CCC45C6=CC(=O)C(=O)C([N+](=O)[O-])=C6NC4C1C2CC35 (stereo not drawn) | / | 85* | 13 | 32 | 10 | / | 53* | -10 | DNMT1 interf DR=>99
COc1cc(CN2C(=O)C(C)ON=C2c2cccs2)cc(OC)c1 (stereo not drawn) | / | 0 | -1 | 3 | 0 | / | / | /
CCC(=O)N1CCC(C)(C(=O)NCc2ccc(F)cc2)C1 (stereo not drawn) | / | 1 | 0 | 5 | 2 | / | / | /
O=C(/C=C/c1ccco1)NC(=S)Nc1cc(-c2nc3ccccc3s2)ccc1Cl | -2 | 98* | 5 | 25 | -2 | 0 | 2 | -4
O=C1CC(=O)N(Cc2ccco2)C(=O)N1 | 66* | 109* | 51* | 25 | 95* | 89* | 105* | -5 | DNMT1 interf DR=>99
CCOC(=O)N1CCN(c2ncnc3c2oc2nc(C(C)C)c4c(c23)CCC4)CC1 | -7 | -2 | 5 | 4 | 2 | 0 | / | /
CCOC(=O)c1cn(-c2nc(-c3ccc(Cl)c(Cl)c3)cs2)c2c(F)c(N3CCOCC3)c(F)cc2c1=O | 22 | 58* | 6 | 0 | 6 | 0 | 0 | -3
CN(C=[N+](C)C)c1cccc2c1C(=O)c1ccccc1C2=O | 2 | 62* | -1 | -18 | -4 | 0 | 5 | 6
Cc1ccc(-c2nnn3c2nc(NCCc2ccc(S(N)(=O)=O)cc2)c2ccccc23)cc1 | -2 | 89* | 21 | -4 | 2 | 0 | 7 | -2

High-throughput results as filed in PubChem.
